{"source": "ChEMBL document CHEMBL4680077", "about": "“Differentiation of skeletal osteogenic progenitor cells to osteoblasts with 3,4-diarylbenzopyran based amide derivatives: Novel osteogenic agents” (Eur J Med Chem, 2016)", "key": {"[1]": {"assay": "Acute toxicity in Swiss albino mouse assessed as albumin level at 5 mg/kg, po measured after 7 days (reference value: 3.24 +/- 0.30 g/dL)", "type": "organism-based", "settings": "in vivo, 168 h, time 7 day"}, "[2]": {"assay": "Acute toxicity in Swiss albino mouse assessed as relative heart weight at 5 mg/kg, po measured after 7 days (reference value: 0.51 +/- 0.02 %)", "type": "organism-based", "settings": "in vivo, 168 h, time 7 day"}, "[3]": {"system": "Calvarial osteoblast", "assay": "Induction of osteoblast differentiation in mouse calvarial osteoblast assessed as increase in ALP activity using PNPP as substrate at 0.000001 to 1 uM incubated activity for 48 hrs by spectrophotometric analysis relative to control", "type": "functional, cell-based", "settings": "dose lower 1e-06 µM, dose upper 1.0 µM"}, "[4]": {"assay": "Acute toxicity in Swiss albino mouse assessed as relative liver weight at 5 mg/kg, po measured after 7 days (reference value: 6.81 +/- 2.14 %)", "type": "organism-based", "settings": "in vivo, 168 h, time 7 day"}, "[5]": {"assay": "Acute toxicity in Swiss albino mouse assessed as absolute testes weight at 300 mg/kg, po measured after 7 days (reference value: 0.15+/- 0.01 g)", "type": "organism-based", "settings": "in vivo, 168 h, time 7 day"}, "[6]": {"assay": "Acute toxicity in Swiss albino mouse assessed as basophil count at 1000 mg/kg, po measured after 7 days (reference value: 1.50 +/- 0.29 %)", "type": "organism-based", "settings": "in vivo, 168 h, time 7 day"}, "[7]": {"assay": "Acute toxicity in Swiss albino mouse assessed as SGPT level at 5 mg/kg, po measured after 7 days (reference value: 14.04 +/- 1.45 U/L)", "type": "organism-based", "settings": "in vivo, 168 h, time 7 day"}, "[8]": {"assay": "Acute toxicity in Swiss albino mouse assessed as creatinine level at 1000 mg/kg, po measured after 7 days (reference value: 0.97 +/- 0.07 mg/dL)", "type": "organism-based", "settings": "in vivo, 168 h, time 7 day"}, "[9]": {"system": "Mus musculus", "assay": "In vivo osteogenic activity in ovariectomized BALB/c mouse assessed as increase in force required to break bone at 1 to 10 mg/kg, po via gavage administered for 1 month by TKC Muromachi bone strength testing method", "type": "functional, organism-based", "settings": "dose 1-10 mg/kg, time 1.0 months", "outline": "(§1)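 Ovariectomized balb/c mice were gavaged with 1 or 10 mg kg-1 daily for one month. Bones were then tested on a bone strength tester for energy, stiffness and force to break. Mean ± SEM compared with the Ovx vehicle group.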"}, "[10]": {"system": "Mus musculus", "assay": "In vivo osteogenic activity in ovariectomized BALB/c mouse assessed as increase in bone stiffness at 1 to 10 mg/kg, po via gavage administered for 1 month by TKC Muromachi bone strength testing method", "type": "functional, organism-based", "settings": "dose 1-10 mg/kg, time 1.0 months", "outline": "as §1"}, "[11]": {"assay": "Acute toxicity in Swiss albino mouse assessed as relative ovary weight at 1000 mg/kg, po measured after 7 days (reference value: 0.07 +/- 0.02 %)", "type": "organism-based", "settings": "in vivo, 168 h, time 7 day"}, "[12]": {"assay": "Acute toxicity in Swiss albino mouse assessed as tissue protein level at 300 mg/kg, po measured after 7 days (reference value: 0.029 +/- 0.004 mg/ml)", "type": "organism-based", "settings": "in vivo, 168 h, time 7 day"}, "[13]": {"assay": "Acute toxicity in Swiss albino mouse assessed as SGOT level at 1000 mg/kg, po measured after 7 days (reference value: 31.99 +/- 3.37 U/L)", "type": "organism-based", "settings": "in vivo, 168 h, time 7 day"}, "[14]": {"assay": "Clearance in Sprague-Dawley rat at 1 mg/kg, iv measured upto 24 hrs by LC-MS/MS analysis", "type": "ADME, organism-based", "settings": "in vivo"}, "[15]": {"system": "Mus musculus", "assay": "In vivo osteogenic activity in ovariectomized BALB/c mouse assessed as increase in femur bone volume density at 1 to 10 mg/kg, po via gavage administered for 1 month by microCT imaging analysis", "type": "functional, organism-based", "settings": "dose 1-10 mg/kg, time 1.0 months", "outline": "(§2)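 Ovariectomized female balb/c mice, 8 weeks old, 10 per group, received 1.0 or 10.0 mg kg-1 once daily by oral gavage (gum acacia vehicle) for 4 weeks, alongside sham and Ovx vehicle groups. Femurs were scanned by microCT. BV/TV, Tb.N and Tb.Sp were derived by the mean intercept length method. Mean ± SE.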"}, "[16]": {"assay": "Acute toxicity in Swiss albino mouse assessed as haemoglobin level at 5 mg/kg, po measured after 7 days (reference value: 10.86 +/- 0.87 g/dL)", "type": "organism-based", "settings": "in vivo, 168 h, time 7 day"}, "[17]": {"system": "Mus musculus", "assay": "In vivo osteogenic activity in ovariectomized BALB/c mouse assessed as decrease in trabecular spacing at 1 to 10 mg/kg, po via gavage administered for 1 month by microCT imaging analysis", "type": "functional, organism-based", "settings": "dose 1-10 mg/kg, time 1.0 months", "outline": "as §2"}, "[18]": {"assay": "Acute toxicity in Swiss albino mouse assessed as haemoglobin level at 50 mg/kg, po measured after 7 days (reference value: 10.86 +/- 0.87 g/dL)", "type": "organism-based", "settings": "in vivo, 168 h, time 7 day"}, "[19]": {"assay": "Acute toxicity in Swiss albino mouse assessed as observational changes at 5 to 1000 mg/kg, po measured after 7 days", "type": "organism-based", "settings": "in vivo, 168 h, dose 5-1000 mg/kg, time 7 day", "outline": "(§3)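 Acute oral toxicity per OECD guidelines 420, 423 and 425. Swiss albino mice received a single oral dose at 5, 50, 300 or 1000 mg kg1 body weight, with vehicle controls. Animals were watched for morbidity, mortality and observational changes over 7 days. Tail-vein blood was then taken for hematology and serum biochemistry. Organs were inspected at sacrifice. n = 6 per group.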"}, "[20]": {"assay": "Acute toxicity in Swiss albino mouse assessed as triglycerides level at 300 mg/kg, po measured after 7 days (reference value: 58.51 +/- 10.82 mg/dL)", "type": "organism-based", "settings": "in vivo, 168 h, time 7 day"}, "[21]": {"assay": "Acute toxicity in Swiss albino mouse assessed as absolute kidney weight at 1000 mg/kg, po measured after 7 days (reference value: 0.29 +/- 0.02 g)", "type": "organism-based", "settings": "in vivo, 168 h, time 7 day"}, "[22]": {"assay": "Acute toxicity in Swiss albino mouse assessed as morbidity at 5 to 1000 mg/kg, po measured after 7 days", "type": "organism-based", "settings": "in vivo, 168 h, dose 5-1000 mg/kg, time 7 day", "outline": "as §3"}, "[23]": {"assay": "Acute toxicity in Swiss albino mouse assessed as relative lung weight at 50 mg/kg, po measured after 7 days (reference value: 0.70 +/- 0.08 %)", "type": "organism-based", "settings": "in vivo, 168 h, time 7 day"}, "[24]": {"assay": "Acute toxicity in Swiss albino mouse assessed as WBC count per thousand/mm3 at 1000 mg/kg, po measured after 7 days (reference value: 6.84 +/- 0.83 /mm3)", "type": "organism-based", "settings": "in vivo, 168 h, time 7 day"}, "[25]": {"system": "Mus musculus", "assay": "In vivo osteogenic activity in ovariectomized BALB/c mouse assessed as increase in trabecular number at 1 to 10 mg/kg, po via gavage administered for 1 month by microCT imaging analysis", "type": "functional, organism-based", "settings": "dose 1-10 mg/kg, time 1.0 months", "outline": "as §2"}, "[26]": {"assay": "Acute toxicity in Swiss albino mouse assessed as eosinophil count at 50 mg/kg, po measured after 7 days (reference value: 6.34 +/- 1.04 %)", "type": "organism-based", "settings": "in vivo, 168 h, time 7 day"}, "[27]": {"assay": "Acute toxicity in Swiss albino mouse assessed as lymphocyte count at 5 mg/kg, po measured after 7 days (reference value: 37.97 +/- 1.80 %)", "type": "organism-based", "settings": "in vivo, 168 h, time 7 day"}, "[28]": {"system": "Calvarial osteoblast", "assay": "Induction of osteoblast differentiation in mouse calvarial osteoblast assessed as increase in collagen type 1 mRNA expression at 1 pM incubated for 24 and 48 hrs by qPCR analysis", "type": "functional, cell-based", "outline": "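Calvarial osteoblasts were treated at 1 pM for 24 and 48 h. Total RNA was extracted with TRIzol, and cDNA was made from 2 µg RNA. qPCR ran 40 cycles for BMP-2, RUNX-2, OCN and collagen type 1, with normalization to GAPDH. Mean ± SEM of three independent experiments.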"}, "[29]": {"assay": "Acute toxicity in Swiss albino mouse assessed as absolute uterus weight at 50 mg/kg, po measured after 7 days (reference value: 0.27+/- 0.07 g)", "type": "organism-based", "settings": "in vivo, 168 h, time 7 day"}, "[30]": {"assay": "Acute toxicity in Swiss albino mouse assessed as relative liver weight at 1000 mg/kg, po measured after 7 days (reference value: 6.81 +/- 2.14 %)", "type": "organism-based", "settings": "in vivo, 168 h, time 7 day"}}, "note": "Calls of active or inactive are those of the source. The calls are words filed in the database; no cut-off is given here."}
{"smiles": "CCCCN(C)C(=O)CCCCOc1ccc([C@H]2c3ccc(OC)cc3OC(C)(C)[C@@H]2c2ccccc2)cc1", "values": [{"measurement": "Activity", "setting": "[1]", "result": 3.97, "unit": "g/dL"}, {"measurement": "Activity", "setting": "[2]", "result": 0.48, "unit": "%"}, {"measurement": "Activity", "setting": "[3]", "result": "Active"}, {"measurement": "Activity", "setting": "[4]", "result": 4.84, "unit": "%"}, {"measurement": "Activity", "setting": "[5]", "result": 0.14, "unit": "g"}, {"measurement": "Activity", "setting": "[6]", "result": 1.75, "unit": "%"}, {"measurement": "Activity", "setting": "[7]", "result": 17.44, "unit": "U/L"}, {"measurement": "Activity", "setting": "[8]", "result": 0.69, "unit": "mg/dL"}, {"measurement": "Activity", "setting": "[9]", "result": "Active"}, {"measurement": "Activity", "setting": "[10]", "result": "Active"}, {"measurement": "Activity", "setting": "[11]", "result": 0.05, "unit": "%"}, {"measurement": "Activity", "setting": "[12]", "result": 0.034, "unit": "mg/mL"}, {"measurement": "Activity", "setting": "[13]", "result": 38.6, "unit": "U/L"}, {"measurement": "clearance", "setting": "[14]", "result": 18.4, "unit": "mL/min/kg"}, {"measurement": "Activity", "setting": "[15]", "result": "Active"}, {"measurement": "Activity", "setting": "[16]", "result": 12.94, "unit": "g/dL"}, {"measurement": "Activity", "setting": "[17]", "result": "Active"}, {"measurement": "Activity", "setting": "[18]", "result": 13.14, "unit": "g/dL"}, {"measurement": "Activity", "setting": "[19]", "result": "Non-Toxic"}, {"measurement": "Activity", "setting": "[20]", "result": 57.55, "unit": "mg/dL"}, {"measurement": "Activity", "setting": "[21]", "result": 0.29, "unit": "g"}, {"measurement": "Activity", "setting": "[22]", "result": "Non-Toxic"}, {"measurement": "Activity", "setting": "[23]", "result": 0.84, "unit": "%"}, {"measurement": "Activity", "setting": "[24]", "result": "5.1 /mm3"}, {"measurement": "Activity", "setting": "[25]", "result": "Active"}, {"measurement": "Activity", "setting": "[26]", "result": 6.99, "unit": "%"}, {"measurement": "Activity", "setting": "[27]", "result": 39.08, "unit": "%"}, {"measurement": "Activity", "setting": "[28]", "result": "Active"}, {"measurement": "Activity", "setting": "[29]", "result": 0.24, "unit": "g"}, {"measurement": "Activity", "setting": "[30]", "result": 5.28, "unit": "%"}]}
